T cell modulator: modulators of CD8 T cell-vesicle binding, primary screen, mouse 2C CD8+ T cells, flow cytometry; 2C CD8+ T cell-vesicle binding; active compounds read low; response (vesicle binding), % at 7 µM; 330,000 tested, 0.068% active; AID 2052, 2009;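 active = response, share of CD8 T cells binding vesicles, and their 90th percentile fluorescence all below set limits, cut at about 80% in these data, passing the limit was not always enough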;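 also: values below 100% mean blocked vesicle binding to the CD8+ T cells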
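Incubation: binding step 1.5 h, 37 °C, antibody labelling 20 min, ice; system: murine 2C transgenic CD8+ T lymphocytes; technique: cytometric PE anti-B7-1 and Alexa647 anti-CD8 signals after 1% paraformaldehyde fixation; also added: QL9-charged Drosophila Ld/ICAM-1/B7-1 vesicles; control set: naked versus QL9-loaded vesicles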
HIF activator: HIF pathway transcriptional activators, primary screen, cell-based, U2OS HRE-luciferase, luminescence | AID 1910, 2009 | U2OS HRE-luciferase reporter; normalized: DMSO 0%, desferrioxamine 100% | 300,000 tested, 0.32% active | activation, % at 7.5 µM (by protocol);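 active = mean activation of at least 10% of the iron chelator positive control signal, with at least half of replicates also reaching 10%; inconclusive = mean and replicate majority disagree about reaching 10%; inactive = mean and most replicates under 10%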
GASC-1 inh: inhibitors of GASC-1 histone demethylase, primary screen, biochemical, fluorescence, DELFIA europium | Lysine-specific demethylase 4C (Homo sapiens), Q9H3R0 | 330,000 tested, 0.069% active | GST-JMJD2C(1-420) H3K9me3 demethylation | inhibition, % at 2.35 µM;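 active = more than half of a compound's replicate wells show inhibition beyond 50%, single wells judged on their own value; inconclusive = some, but no more than half, of replicates pass 50% inhibition; inactive = no replicate passes 50% inhibition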;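 also: signal counts dimethyl H3K9 product captured on neutravidin plate; 0% = median of DMSO wells and 100% = 0.3 times that DMSO median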
Target sequence (Q9H3R0 1-420 limits assumed): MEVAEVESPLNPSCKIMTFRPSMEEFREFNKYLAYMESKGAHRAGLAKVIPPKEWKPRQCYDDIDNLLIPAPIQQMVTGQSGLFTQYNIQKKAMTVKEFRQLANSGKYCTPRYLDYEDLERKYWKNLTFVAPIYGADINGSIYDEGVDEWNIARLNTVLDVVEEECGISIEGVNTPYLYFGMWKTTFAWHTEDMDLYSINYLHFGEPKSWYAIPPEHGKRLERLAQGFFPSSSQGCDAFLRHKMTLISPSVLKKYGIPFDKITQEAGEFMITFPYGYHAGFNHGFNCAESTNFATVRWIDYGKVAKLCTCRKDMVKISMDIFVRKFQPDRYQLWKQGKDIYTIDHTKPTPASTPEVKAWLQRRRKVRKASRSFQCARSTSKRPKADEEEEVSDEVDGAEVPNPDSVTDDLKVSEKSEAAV
SUMO Mot1 rescue: yeast Mot1-301 growth rescue at high temperature, primary screen, SUMOylation pathway inhibitor project, S. cerevisiae, ATP luminescence, 38.5C; S. cerevisiae Mot1-301 growth rescue; percent above DMSO median, 100 means doubled; growth rescue, % at 18.8 µM; 320,000 tested, 1% active;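 active = every valid replicate shows activation above 250% relative to neutral control wells; inactive = the rest, any valid replicate at or below 250%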;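 also: OY570 slx delta 5 strain wells were the positive control but not used for scaling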
Active calls of the source: *; i = inactive; ? = inconclusive; · = no result given; ! = repeats disagree. A selection: hits, their analogues and other compounds. The true share with any hit is near 1.4%.

SMILES	T cell modulator	HIF activator	GASC-1 inh	SUMO Mot1 rescue
CC1(C)Cc2c(C#N)c(NC3CCCCC3)nc(-c3ccco3)c2CO1	0.0*	0	8	104
O=C(C1CCN(S(=O)(=O)c2cnc[nH]2)CC1)N(CCc1ccccc1)Cc1ccccc1	301	1	17	417*
O=S(=O)(NC1CCCCC1)c1ccc(-c2csnn2)s1	i	-1	-8	297*
CC(C)c1onc(C(=O)Nc2sc3c(c2C#N)CCC3)c1[N+](=O)[O-]	250	191*	-2	-18
CCN(C(=O)C1CCCN1S(=O)(=O)c1ccc2c(c1)n(C)c(=O)c(=O)n2C)c1ccccc1 (centres undefined)	32*	0	8	3
CCCCC(=O)Nc1ccc(NC(=O)CC)cc1OC	370	18*	-7	22
Clc1cccc(N/N=C/c2ccc(N3CCOCC3)cc2)c1	359	2	-2	326*
CCCC[C@@H]1C=C(C(=O)O)[C@H](c2ccc(CC)cc2)N1S(=O)(=O)c1ccc(C)cc1	246	·	·	·
CC(=O)C(Sc1nc(N2CCOCC2)nc(N2CCOCC2)n1)C(=O)Nc1ccccc1 (centres undefined)	189	-10	70*	7
COc1ccc(NC(=O)COc2cccc3c2OC(C)(C)C3)cc1OC	228	·	7	-11
Cc1ccc2c(c1)cc(CN(Cc1ccc3c(c1)OCO3)C(=O)c1ccccc1)c1nnnn12	333	1	8	336*
COc1ccc(/C=C/C(=O)NCCSCc2ccco2)cc1OC	300	57*	9	-6
CCOC(=O)Nc1nn(-c2ccc(C)cc2)c(=O)c(C#N)c1C	204	-1	-5	-1
COc1ccc(CCN(Cc2cccs2)S(=O)(=O)c2ccc(C(=O)O)cc2)cc1OC	360	0	-20	6
Cc1cc(C(=O)N/N=C/c2cc(N=Nc3ccccc3)ccc2O)n[nH]1	281	19*	4	1
CN1CCN(CCC(=O)Nc2ccccc2Cl)CC1	731	1	23	-9
COc1ccccc1NCC(=O)N/N=C/c1c(O)ccc2ccccc12	182	3	5	-8
CCc1ccc(Nc2ncc3c(n2)CC(C)(C)CC3=O)cc1	239	2	3	-14
COc1ccc(NC(=O)CCCN2C(=O)C(c3ccccc3)Oc3cccnc32)c(OC)c1 (centres undefined)	61	0	-26	339*
COc1ccc(C(=O)N2CCCC(N3CCN(c4ccccc4F)CC3)C2)c(OC)n1 (centres undefined)	342	0	10	-5
O=C(NCc1ccc(F)cc1)C1CCN(S(=O)(=O)c2ccc(Br)s2)CC1	181	0	-15	-20
CC(C)CC(=O)Nc1ccc2c3c(cccc13)CC2	230	0	-2	389*
Cn1nc(C(F)(F)F)c(CO)c1Sc1ccc(F)cc1	205	0	-23	-12
Cn1cc(Br)c(C(=O)Nc2c(F)c(F)c(F)c(F)c2F)n1	521	0	0	3
Cc1ccc(N2C(=O)CC(Sc3nccc(C)n3)C2=O)cc1 (centres undefined)	307	1	-4	-1
SMILES	T cell modulator	HIF activator	GASC-1 inh	SUMO Mot1 rescue
Cc1cc([N+](=O)[O-])nn1Cc1ccc(C(=O)N/N=C/c2ccc(O)cc2O)cc1	399	21*	9	-6
COc1cc2cccc(OC)c(=O)c2c(OC)c1OC	278	0	1	757*
Cc1cc(N2CCOCC2)nc2ccc(NC(=S)N3CCN(c4ccccc4)CC3)cc12	104	1	-6	340*
CCC(=O)n1nc(NCc2ccc(OC)c(OC)c2)nc1NCc1ccc(OC)c(OC)c1	65	227*	-6	109
S=C1NC2(CCCCC2)NN1c1ccccc1	732	-1	-14	364*
O=C(Nc1ccc(F)cc1F)c1ccc2ncsc2c1	389	4	11	335*
O=C1NC2(CCCCC2)CO1	670	0	?	10
CCC(C)Sc1cccc(-c2nc3ccc(C)cn3c2NC2CCCCC2)c1 (centres undefined)	256	-3	1	341*
c1ccc(-c2sc3ccccc3c2-c2ccc(OCCN3CCOCC3)cc2)cc1	463	·	-11	407*
CC1(C)CC(=O)C2=C(C1)NC(=S)C(C#N)C21CCCCC1 (centres undefined)	187	0	4	-8
O=C(NCCCn1ccnc1)c1cc(-c2cccs2)on1	161	38*	2	-11
CCOC(=O)Cn1nc(C)n(-c2c(C)cccc2C)c1=O	i	0	-17	·
COc1ccc(C2(c3ccc(OC)cc3)NC(=O)N(CC(=O)Nc3ccc(OC)c(OC)c3)C2=O)cc1	171	-1	-21	172
CCNC(=O)COC(=O)CCC(=O)c1cccs1	207	-1	4	-1
Cc1ccccc1CS(=O)(=O)c1ncc(Cl)c(C(=O)Nc2ccc(F)cc2)n1	542	-3	12	316*
CN(C(=O)COC(=O)c1cncc(Br)c1)C1CCCCC1	296	·	19	8
O=C(N/N=C/c1ccc(O)cc1O)c1ccc(CN2C(=O)c3cccc4cccc2c34)cc1	103	13*	24	3
O=C(NCCc1ccccc1)C1CCCN1S(=O)(=O)c1ccc(Cl)cc1 (centres undefined)	171	0	1	7
C[C@@H](C(=O)N1CCN(c2ccccc2)CC1)N1C(=O)C2CC=CCC2C1=O (some centres undefined)	483	·	-3	2
O=C1ON=C(c2ccccc2)/C1=C/c1ccccc1	180	2	-17	8
COc1ccc(C2COC(=O)C2=N)c(NC(=O)c2ccc(Cl)cc2)c1 (centres undefined)	0.0*	-15	4	-13
Nc1c(Cl)ncnc1NCc1cccnc1	191	0	55*	-6
COc1cc(C(=O)N2CCN(C(=O)Cc3ccccc3)CC2)cc(OC)c1OC	200	13*	-6	37
CCOC(=O)c1c(S(=O)(=O)NCc2ccc(C)o2)c(C)n(C)c1C	381	70*	12	-9
CC(=O)Cn1cnc2sc(-c3ccccc3)cc2c1=O	173	4	3	-1
SMILES	T cell modulator	HIF activator	GASC-1 inh	SUMO Mot1 rescue
O=C(CNc1ccc(Br)cc1)Nc1ccc(S(=O)(=O)N2CCCC2)cc1	202	·	3	-1
COc1ccc(-c2[nH]ncc2CNCc2cc(C)n(C)n2)c(F)c1	760	-1	0	13
Cc1ccccc1OCC(=O)Nc1nnc(COc2ccccc2)s1	479	0	-1	-17
Cc1ccc(C)c(C(=O)CN2C(=O)c3ccccc3C2=O)c1	146	0	i	-1
COc1ccc(Nc2ncnc3sc(-c4ccccc4)cc23)cc1OC	200	0	54*	20
O=C(CSc1ccc2nnc(-c3ccccn3)n2n1)Nc1ccc(F)cc1F	338	0	3	-7
O=C(C1=NN[C@@H]2C(=O)N(c3cccc(C(F)(F)F)c3)C(=O)[C@H]12)C(c1ccccc1)c1ccccc1	351	57*	3	14
Cc1ccc(NC(=O)CSc2nnc(C)c(=O)n2N)cc1Cl	395	0	3	-3

Source: PubChem
